The test system of series [1] is HEK293. The series is described as follows: Inhibition of NF-kappaB expressed in HEK293 cells assessed as inhibition of TNF-alpha-stimulated transcriptional activation at 10 uM treated 24 hrs before TNFalpha challenge measured after 20 to 24 hrs by luciferase reporter gene assay. The series is classed as cell-based. In a few lines:
(§1)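 Compounds in 0.1% DMSO (10 µM–1 nM) were added to replicate wells for 24 h. Cells were then stimulated with TNF-α for 20–24 h and read with Bright-Glo luciferase. Mean RLU was normalized to the maximal control; IC50 came from a six-point dose response.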
(In general: A reporter such as luciferase makes a cellular process visible.)

Series [2] deals with HEK293. The series is described as follows: Cytotoxicity against TNF-alpha-stimulated HEK293 cells at 10 uM treated 24 hrs before TNFalpha challenge measured after 20 to 24 hrs. To be noted: human, hek293, 10 µM. Format: cell-based.
Series [3] deals with Transcription factor Jun (Homo sapiens) (UniProt P05412). The series is described as follows: Inhibition of AP-1 expressed in HEK293 cells assessed as PMA-stimulated transcriptional activation at 10 uM treated 24 hrs before PMA challenge measured after 20 to 24 hrs by luciferase reporter gene assay. Format: cell-based. In a few lines: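 HEK-293 cells stably carrying a minimal-promoter luciferase construct with tandem AP-1 elements (TGACTAA) were plated at 5 × 10⁴ cells/well and held 24 h at 37 °C in 5% CO₂. Compounds in 0.1% DMSO (10 µM–1 nM) were added to replicate wells for 24 h. Cells were then stimulated with PMA for 20–24 h and read with Bright-Glo luminescence. Mean RLU was normalized to the maximal control; IC50 came from a six-point dose response.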

The next series has as its system Rattus norvegicus. Description: Antiinflammatory activity against carrageenan-induced paw edema in Sprague-Dawley rat assessed as reduction in paw volume at 50 mg/kg, po dosed 1 hr before carrageenan challenge measured after 3 hrs by plethysmometry. Format: functional. More on the design: scale not given: the % may be the effect or the level left. (In general: Carrageenan injected into the paw causes an acute inflammation.)

Series [4] in a line: Inhibition of NF-kappaB expressed in HEK293 cells assessed as inhibition of TNF-alpha-stimulated transcriptional activation treated 24 hrs before TNFalpha challenge measured after 20 to 24 hrs by luciferase reporter gene assay. The series is classed as cell-based. Summed up: as §1

Sequence of Transcription factor Jun (Homo sapiens) (P05412 whole entry): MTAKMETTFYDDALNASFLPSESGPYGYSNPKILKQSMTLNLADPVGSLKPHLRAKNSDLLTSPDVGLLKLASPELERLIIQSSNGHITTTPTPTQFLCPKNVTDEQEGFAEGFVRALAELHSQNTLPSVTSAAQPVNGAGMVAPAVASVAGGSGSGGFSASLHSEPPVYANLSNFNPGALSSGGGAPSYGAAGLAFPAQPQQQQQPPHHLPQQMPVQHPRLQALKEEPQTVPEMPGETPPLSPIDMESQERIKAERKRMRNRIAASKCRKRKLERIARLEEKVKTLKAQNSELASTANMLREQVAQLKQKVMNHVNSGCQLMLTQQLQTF

For orientation: inhibition means the percentage by which the read-out fell short of the control. Regarding `CC(=O)Nc1ccc(-c2cc(-c3nc4ccccc4c(=O)n3-c3ccc(C)cc3)sc2N2CCOCC2)cc1`, the values for the inhibition (with HEK293 [1]; in series [3]) were 4% and 35%, respectively. In the series with HEK293 [2], the Activity entry is “Non-toxic”.
With `O=c1c2ccccc2nc(-c2cc(-c3ccncc3)c(N3CCOCC3)s2)n1-c1ccccc1`, the inhibition came out at 30% in the series with HEK293 [1] and 38% in series [3]. In addition, the Activity result with HEK293 [2] was “Non-toxic”.
Regarding `CC(=O)Nc1ccc(-c2cc(-c3nc4ccccc4c(=O)n3-c3cccc(C)c3)sc2N2CCOCC2)cc1`, the figures for the inhibition (with HEK293 [1]; in series [3]) were 35% and 13%, respectively. Besides, the Activity result in the series on HEK293 [2] is “Non-toxic”.
With `O=c1c2ccccc2nc(-c2cc(-c3ccc(Cl)cc3)c(N3CCOCC3)s2)n1-c1ccc(Cl)cc1`, the inhibition in the series on HEK293 [1] was found to be 0%; in series [3], 14%. Further, the Activity entry in the series on HEK293 [2] is listed as “Non-toxic”.
With `CS(=O)(=O)c1ccc(-c2cc(-c3nc4ccccc4c(=O)n3-c3ccc(Cl)cc3)sc2N2CCOCC2)cc1`, the inhibition with HEK293 [1] came to 0%; in series [3] it was 7%. Further, in the series with HEK293 [2], the Activity result is “Non-toxic”.
Broadly, the IC50 is the midpoint of a concentration-inhibition curve. Regarding `COc1ccc(-n2c(-c3cc(-c4ccc(S(C)(=O)=O)cc4)c(N4CCOCC4)s3)nc3ccccc3c2=O)cc1`, the inhibition was 60% in the series on HEK293 [1] and 10% in series [3]. In addition, the Activity in the series on Rattus norvegicus is 53%; with HEK293 [2], “Non-toxic”. For the same compound, in series [4], the IC50 was 26 µM.
`Cc1ccc(-n2c(-c3cc(-c4ccncc4)c(N4CCOCC4)s3)nc3ccccc3c2=O)cc1`: the inhibition with HEK293 [1] was 26%; in series [3] it was 29%. Also, in the series with HEK293 [2], the Activity result is given as “Non-toxic”.
For `CSc1ccc(-c2cc(-c3nc4ccccc4c(=O)n3-c3ccc(C)cc3)sc2N2CCOCC2)cc1` the same measures were 22%, 16% and “Non-toxic”.
For `Cc1ccccc1-n1c(-c2cc(-c3ccc(S(C)(=O)=O)cc3)c(N3CCOCC3)s2)nc2ccccc2c1=O` the same measures were 51%, 52% and “Non-toxic”.
Consider `COc1ccccc1-n1c(-c2cc(-c3ccc(S(C)(=O)=O)cc3)c(N3CCOCC3)s2)nc2ccccc2c1=O`, for which the inhibition with HEK293 [1] amounted to 55%; in series [3], 33%. Further, the Activity with Rattus norvegicus was 63%; with HEK293 [2], “Non-toxic”. Also, the IC50 in series [4] came to 9.2 µM.
Take `Cc1cccc(-n2c(-c3cc(-c4ccncc4)c(N4CCOCC4)s3)nc3ccccc3c2=O)c1`: the inhibition stood at 42% in the series on HEK293 [1] and 35% in series [3]. In addition, the Activity result in the series on HEK293 [2] was “Non-toxic”.
For `CSc1ccc(-c2cc(-c3nc4ccccc4c(=O)n3-c3ccccc3)sc2N2CCOCC2)cc1` the same measures were 0%, 0% and “Non-toxic”.
Turning to `O=c1c2ccccc2nc(-c2cc(-c3ccncc3)c(N3CCOCC3)s2)n1-c1ccc(Cl)cc1`, the inhibition amounted to 68% with HEK293 [1] and 32% in series [3]. Further, the results for the Activity in the series with Rattus norvegicus and in the series on HEK293 [2] were 52% and “Non-toxic”, respectively. Also, the IC50 in series [4] turned out to be 11.4 µM.
Regarding `Cc1ccccc1-n1c(-c2cc(-c3ccc(Cl)cc3)c(N3CCOCC3)s2)nc2ccccc2c1=O`, the figures for the inhibition (in the series on HEK293 [1]; in series [3]) were 1% and 32%, respectively. For the same compound, the Activity result in the series with HEK293 [2] is “Non-toxic”.
For `Cc1ccc(-n2c(-c3cc(-c4ccc(Cl)cc4)c(N4CCOCC4)s3)nc3ccccc3c2=O)cc1` the same measures were 15%, 27% and “Non-toxic”.
The corresponding values for `CC(=O)c1ccc(-n2c(-c3cc(-c4ccc(S(C)(=O)=O)cc4)c(N4CCOCC4)s3)nc3ccccc3c2=O)cc1` are 46%, 31% and “Non-toxic”.
For `CC(=O)c1ccc(-n2c(-c3cc(-c4ccc(Cl)cc4)c(N4CCOCC4)s3)nc3ccccc3c2=O)cc1` the same measures were 0%, 7% and “Non-toxic”.
As for `CSc1ccc(-c2cc(-c3nc4ccccc4c(=O)n3-c3cccc(C)c3)sc2N2CCOCC2)cc1`, the results for the inhibition (with HEK293 [1]; in series [3]) were 11% and 14%, respectively. Further, the Activity entry in the series on HEK293 [2] was “Non-toxic”.
For `O=c1c2ccccc2nc(-c2cc(-c3ccc(Cl)cc3)c(N3CCOCC3)s2)n1-c1ccccc1` the same measures were 0%, 0% and “Non-toxic”.
For `Cc1ccc(-n2c(-c3cc(-c4ccc(S(C)(=O)=O)cc4)c(N4CCOCC4)s3)nc3ccccc3c2=O)cc1` the same measures were 55%, 51% and “Non-toxic”.
As to `Cc1cccc(-n2c(-c3cc(-c4ccc(S(C)(=O)=O)cc4)c(N4CCOCC4)s3)nc3ccccc3c2=O)c1`, the results for the inhibition (with HEK293 [1]; in series [3]) were 20% and 48%, respectively. Further, the Activity entry in the series on HEK293 [2] is given as “Non-toxic”.
The corresponding values for `Cc1ccc(-n2c(-c3cc(-c4ccccc4)c(N4CCOCC4)s3)nc3ccccc3c2=O)cc1` are 0%, 17% and “Non-toxic”.
As to `O=c1c2ccccc2nc(-c2cc(-c3ccncc3)c(N3CCOCC3)s2)n1-c1ccccc1Cl`, the inhibition in the series on HEK293 [1] was 80%; in series [3], 35%. Further, the Activity with Rattus norvegicus is given as 43%; with HEK293 [2], “Non-toxic”. Also, in series [4], the 50% inhibitory concentration (IC50) stood at 10.3 µM.
For the compound `CC(=O)Nc1ccc(-c2cc(-c3nc4ccccc4c(=O)n3-c3ccc(Cl)cc3)sc2N2CCOCC2)cc1`, the inhibition with HEK293 [1] stood at 0%; in series [3] it was 17%. Further, in the series with HEK293 [2], the Activity entry is given as “Non-toxic”.
`COc1ccccc1-n1c(-c2cc(-c3ccncc3)c(N3CCOCC3)s2)nc2ccccc2c1=O`: the inhibition was 55% in the series with HEK293 [1] and 33% in series [3]. Besides, the Activity is 42% with Rattus norvegicus and “Non-toxic” with HEK293 [2]. In addition, the IC50 in series [4] was determined as 12.2 µM.
As for `COc1cccc(-n2c(-c3cc(-c4ccc(S(C)(=O)=O)cc4)c(N4CCOCC4)s3)nc3ccccc3c2=O)c1`, the inhibition was 20% in the series on HEK293 [1] and 0% in series [3]. Moreover, in the series with HEK293 [2], the Activity result was “Non-toxic”.
The corresponding values for `CS(=O)(=O)c1ccc(-c2cc(-c3nc4ccccc4c(=O)n3-c3ccccc3)sc2N2CCOCC2)cc1` are 9%, 28% and “Non-toxic”.
The corresponding values for `O=c1c2ccccc2nc(-c2cc(-c3ccccc3)c(N3CCOCC3)s2)n1-c1ccccc1` are 0%, 11% and “Non-toxic”.
For `Cc1ccccc1-n1c(-c2cc(-c3ccncc3)c(N3CCOCC3)s2)nc2ccccc2c1=O`, the figures for the inhibition (with HEK293 [1]; in series [3]) were 53% and 0%, respectively. In addition, the Activity is listed as 51% with Rattus norvegicus and “Non-toxic” with HEK293 [2]. Moreover, the IC50 in series [4] came out at 7.1 µM.
Take `CSc1ccc(-c2cc(-c3nc4ccccc4c(=O)n3-c3ccccc3C)sc2N2CCOCC2)cc1`: the inhibition with HEK293 [1] was found to be 15%; in series [3], 13%. Besides, in the series on HEK293 [2], the Activity entry is given as “Non-toxic”.
The corresponding values for `COc1ccccc1-n1c(-c2cc(-c3ccccc3)c(N3CCOCC3)s2)nc2ccccc2c1=O` are 0%, 0% and “Non-toxic”.
With `Cc1ccccc1-n1c(-c2cc(-c3ccccc3)c(N3CCOCC3)s2)nc2ccccc2c1=O`, the inhibition in the series on HEK293 [1] is 23%; in series [3] it was 27%. Also, the Activity result with HEK293 [2] is “Non-toxic”.
For `Cc1cccc(-n2c(-c3cc(-c4ccc(Cl)cc4)c(N4CCOCC4)s3)nc3ccccc3c2=O)c1` the same measures were 28%, 10% and “Non-toxic”.
Take `CC(=O)c1ccc(-n2c(-c3cc(-c4ccccc4)c(N4CCOCC4)s3)nc3ccccc3c2=O)cc1`: the figures for the inhibition (in the series with HEK293 [1]; in series [3]) were 0% and 25%, respectively. Besides, the Activity entry with HEK293 [2] is recorded as “Non-toxic”.
The corresponding values for `O=c1c2ccccc2nc(-c2cc(-c3ccccc3)c(N3CCOCC3)s2)n1-c1ccc(Cl)cc1` are 0%, 23% and “Non-toxic”.
For `CC(=O)Nc1ccc(-c2cc(-c3nc4ccccc4c(=O)n3-c3ccccc3)sc2N2CCOCC2)cc1` the same measures were 7%, 26% and “Non-toxic”.

Source of the values: ChEMBL document CHEMBL1156197, “Design, synthesis and evaluation of novel 2-thiophen-5-yl-3H-quinazolin-4-one analogues as inhibitors of transcription factors NF-kappaB and AP-1 mediated transcriptional activation: Their possible utilization as anti-inflammatory and anti-cancer agents” (Bioorg Med Chem, 2010).
